Data: ChEMBL document CHEMBL1255245, “Relative replication capacity and selective advantage profiles of protease inhibitor-resistant hepatitis C virus (HCV) NS3 protease mutants in the HCV genotype 1b replicon system” (Antimicrob Agents Chemother, 2008)

Assays:
Hepatitis C virus [1] = assay: Selectivity ratio of EC50 for Hepatitis C virus genotype 1b N expressing NS3 D168V mutant infected in human HuH7 cells to EC50 for Hepatitis C virus genotype 1b N expressing wild type NS3 infected in human HuH7 cells; assay type: functional, Hepacivirus hominis, genotype 1b strain N, Huh-7
In short: (§1)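 Change in resistance: mutant replicon EC50 divided by wild-type 1b N replicon EC50 for the same drug. Both EC50s come from 4-day transient-replication assays in electroporated Huh7 cells with a firefly luciferase read-out, fitted from triplicate-well means. Mean of at least three experiments.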

Hepatitis C virus [2] = assay: Selectivity ratio of EC50 for Hepatitis C virus genotype 1b N expressing NS3 V36M mutant infected in human HuH7 cells to EC50 for Hepatitis C virus genotype 1b N expressing wild type NS3 infected in human HuH7 cells; assay type: functional, Hepacivirus hominis, genotype 1b strain N, Huh-7; in short: as §1
Hepatitis C virus [3] = assay: Selectivity ratio of EC50 for Hepatitis C virus genotype 1b N expressing NS3 A156S mutant infected in human HuH7 cells to EC50 for Hepatitis C virus genotype 1b N expressing wild type NS3 infected in human HuH7 cells; assay type: functional, Hepacivirus hominis, genotype 1b strain N, Huh-7; in short: as §1
Hepatitis C virus [4] = assay: Selectivity ratio of EC50 for Hepatitis C virus genotype 1b N expressing NS3 R155K mutant infected in human HuH7 cells to EC50 for Hepatitis C virus genotype 1b N expressing wild type NS3 infected in human HuH7 cells; assay type: functional, Hepacivirus hominis, genotype 1b strain N, Huh-7; in short: as §1
Hepatitis C virus [5] = assay: Selectivity ratio of EC50 for Hepatitis C virus genotype 1b N expressing NS3 D168A mutant infected in human HuH7 cells to EC50 for Hepatitis C virus genotype 1b N expressing wild type NS3 infected in human HuH7 cells; assay type: functional, Hepacivirus hominis, genotype 1b strain N, Huh-7; in short: as §1
Hepatitis C virus [6] = assay: Selectivity ratio of EC50 for Hepatitis C virus genotype 1b N expressing NS3 R155Q mutant infected in human HuH7 cells to EC50 for Hepatitis C virus genotype 1b N expressing wild type NS3 infected in human HuH7 cells; assay type: functional, Hepacivirus hominis, genotype 1b strain N, Huh-7; in short: as §1
Hepatitis C virus [7] = assay: Selectivity ratio of EC50 for Hepatitis C virus genotype 1b N expressing NS3 A156T mutant infected in human HuH7 cells to EC50 for Hepatitis C virus genotype 1b N expressing wild type NS3 infected in human HuH7 cells; assay type: functional, Hepacivirus hominis, genotype 1b strain N, Huh-7; in short: as §1
Hepatitis C virus [8] = assay: Selectivity ratio of EC50 for Hepatitis C virus genotype 1b N expressing NS3 V170A mutant infected in human HuH7 cells to EC50 for Hepatitis C virus genotype 1b N expressing wild type NS3 infected in human HuH7 cells; assay type: functional, Hepacivirus hominis, genotype 1b strain N, Huh-7; in short: as §1
Hepatitis C virus [9] = assay: Selectivity ratio of EC50 for Hepatitis C virus genotype 1b N expressing NS3 A156V mutant infected in human HuH7 cells to EC50 for Hepatitis C virus genotype 1b N expressing wild type NS3 infected in human HuH7 cells; assay type: functional, Hepacivirus hominis, genotype 1b strain N, Huh-7; in short: as §1
Hepatitis C virus [10] = assay: Antiviral activity against wild-type Hepatitis C virus genotype 1b N infected in human Huh7 cells; assay type: functional, organism-based, Hepacivirus hominis; settings: genotype 1b strain N, Huh-7
In short: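 Transient replication: firefly-luciferase replicon RNA (genotype 1b N strain) transcribed in vitro and electroporated into Huh7 cells, plated in DMEM with 10% FBS. Luciferase read at 4 h to gauge transfection/translation. Drug dilutions added to a second plate set, incubated 4 days at 37°C, then luciferase measured. Triplicate samples per experiment; EC50 fitted from means; at least three experiments.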

Hepatitis C virus [11] = assay: Selectivity ratio of EC50 for Hepatitis C virus genotype 1b N expressing NS3 T54A mutant infected in human HuH7 cells to EC50 for Hepatitis C virus genotype 1b N expressing wild type NS3 infected in human HuH7 cells; assay type: functional, Hepacivirus hominis, genotype 1b strain N, Huh-7; in short: as §1
Hepatitis C virus [12] = assay: Selectivity ratio of EC50 for Hepatitis C virus genotype 1b N expressing NS3 V36M/R155K double mutant infected in human HuH7 cells to EC50 for Hepatitis C virus genotype 1b N expressing wild type NS3 infected in human HuH7 cells; assay type: functional, Hepacivirus hominis, genotype 1b strain N, Huh-7; in short: as §1
Hepatitis C virus [13] = assay: Selectivity ratio of EC50 for Hepatitis C virus genotype 1b N expressing NS3 R155K mutant infected in human HuH7 cells to EC50 for Hepatitis C virus genotype 1b N expressing wild type NS3 infected in human HuH7 cells at >10 nM; assay type: functional, Hepacivirus hominis, genotype 1b strain N, Huh-7
Hepatitis C virus [14] = assay: Selectivity ratio of EC50 for Hepatitis C virus genotype 1b N expressing NS3 R155K mutant infected in human HuH7 cells to EC50 for Hepatitis C virus genotype 1b N expressing wild type NS3 infected in human HuH7 cells at 100 nM; assay type: functional, Hepacivirus hominis, genotype 1b strain N, Huh-7
Hepatitis C virus [15] = assay: Selectivity ratio of EC50 for Hepatitis C virus genotype 1b N expressing NS3 R155Q mutant infected in human HuH7 cells to EC50 for Hepatitis C virus genotype 1b N expressing wild type NS3 infected in human HuH7 cells at 100 nM; assay type: functional, Hepacivirus hominis, genotype 1b strain N, Huh-7
Hepatitis C virus [16] = assay: Selectivity ratio of EC50 for Hepatitis C virus genotype 1b N expressing NS3 A156T mutant infected in human HuH7 cells to EC50 for Hepatitis C virus genotype 1b N expressing wild type NS3 infected in human HuH7 cells at 100 nM; assay type: functional, Hepacivirus hominis, genotype 1b strain N, Huh-7
Hepatitis C virus [17] = assay: Selectivity ratio of EC50 for Hepatitis C virus genotype 1b N expressing NS3 R155Q mutant infected in human HuH7 cells to EC50 for Hepatitis C virus genotype 1b N expressing wild type NS3 infected in human HuH7 cells at 10 nM; assay type: functional, Hepacivirus hominis, genotype 1b strain N, Huh-7
Hepatitis C virus [18] = assay: Selectivity ratio of EC50 for Hepatitis C virus genotype 1b N expressing NS3 V170A mutant infected in human HuH7 cells to EC50 for Hepatitis C virus genotype 1b N expressing wild type NS3 infected in human HuH7 cells at 100 nM; assay type: functional, Hepacivirus hominis, genotype 1b strain N, Huh-7
Hepatitis C virus [19] = assay: Selectivity ratio of EC50 for Hepatitis C virus genotype 1b N expressing NS3 D168V mutant infected in human HuH7 cells to EC50 for Hepatitis C virus genotype 1b N expressing wild type NS3 infected in human HuH7 cells at 10 nM; assay type: functional, Hepacivirus hominis, genotype 1b strain N, Huh-7
Hepatitis C virus [20] = assay: Selectivity ratio of EC50 for Hepatitis C virus genotype 1b N expressing NS3 R155K mutant infected in human HuH7 cells to EC50 for Hepatitis C virus genotype 1b N expressing wild type NS3 infected in human HuH7 cells at 10 nM; assay type: functional, Hepacivirus hominis, genotype 1b strain N, Huh-7
Hepatitis C virus [21] = assay: Selectivity ratio of EC50 for Hepatitis C virus genotype 1b N expressing NS3 D168V mutant infected in human HuH7 cells to EC50 for Hepatitis C virus genotype 1b N expressing wild type NS3 infected in human HuH7 cells at 100 nM; assay type: functional, Hepacivirus hominis, genotype 1b strain N, Huh-7
Hepatitis C virus [22] = assay: Selectivity ratio of EC50 for Hepatitis C virus genotype 1b N expressing NS3 A156T mutant infected in human HuH7 cells to EC50 for Hepatitis C virus genotype 1b N expressing wild type NS3 infected in human HuH7 cells at 10 nM; assay type: functional, Hepacivirus hominis, genotype 1b strain N, Huh-7
Hepatitis C virus [23] = assay: Selectivity ratio of EC50 for Hepatitis C virus genotype 1b N expressing NS3 V170A mutant infected in human HuH7 cells to EC50 for Hepatitis C virus genotype 1b N expressing wild type NS3 infected in human HuH7 cells at 10 nM; assay type: functional, Hepacivirus hominis, genotype 1b strain N, Huh-7

| Structure (SMILES) | Ratio EC50 (Hepatitis C virus [1]) | Ratio EC50 (Hepatitis C virus [2]) | Ratio EC50 (Hepatitis C virus [3]) | Ratio EC50 (Hepatitis C virus [4]) | Ratio EC50 (Hepatitis C virus [5]) | Ratio EC50 (Hepatitis C virus [6]) | Ratio EC50 (Hepatitis C virus [7]) | Ratio EC50 (Hepatitis C virus [8]) | Ratio EC50 (Hepatitis C virus [9]) | EC50 (Hepatitis C virus [10]) | Ratio EC50 (Hepatitis C virus [11]) | Ratio EC50 (Hepatitis C virus [12]) | also measured |
| --- | --- | --- | --- | --- | --- | --- | --- | --- | --- | --- | --- | --- | --- |
| CC(C)(C)OC(=O)N[C@H]1CCCCC/C=C\[C@@H]2C[C@@]2(C(=O)NS(=O)(=O)C2CC2)NC(=O)[C@@H]2C[C@@H](OC(=O)N3Cc4cccc(F)c4C3)CN2C1=O [DANOPREVIR] | 14.9 | 0.7 | 40 | 89.3 | 14 | 6.1 | 96 | 1.2 | 7.1 | 0.3 nM | 0.9 | 55.7 | Ratio EC50 (Hepatitis C virus [13]): 33 |
| COc1ccc2c(O[C@@H]3C[C@H]4C(=O)N[C@]5(C(=O)O)C[C@H]5/C=C\CCCCC[C@H](NC(=O)OC5CCCC5)C(=O)N4C3)cc(-c3csc(NC(C)C)n3)nc2c1 [CILUPREVIR] | 193.6 | 0.8 | 28 | 147.5 | 63.3 | 29.6 | 366.6 | 1.5 | 445 | 1.5 nM | 0.6 | 139.9 | Ratio EC50 (Hepatitis C virus [14]): 660; Ratio EC50 (Hepatitis C virus [15]): 660; Ratio EC50 (Hepatitis C virus [16]): 660; Ratio EC50 (Hepatitis C virus [17]): 7; Ratio EC50 (Hepatitis C virus [18]): 660; Ratio EC50 (Hepatitis C virus [19]): 7; Ratio EC50 (Hepatitis C virus [20]): 7; Ratio EC50 (Hepatitis C virus [21]): 660; Ratio EC50 (Hepatitis C virus [22]): 7; Ratio EC50 (Hepatitis C virus [23]): 7 |
| CCC[C@H](NC(=O)[C@@H]1[C@H]2CCC[C@H]2CN1C(=O)[C@@H](NC(=O)[C@@H](NC(=O)c1cnccn1)C1CCCCC1)C(C)(C)C)C(=O)C(=O)NC1CC1 [TELAPREVIR] | 0.2 | 0.7 | 19 | 5.4 | 0.1 | 1.3 | 96.3 |  | 63.1 | 320 nM | 6.7 | 3.3 |  |
